# Measurements from different studies.
# Organism: Escherichia coli
Structure (SMILES),assay,system,conditions,quantity,value
Cc1ccc(-n2cc(COC3=CC(=O)c4ccccc4C3=O)nn2)cc1,"microbial growth, broth dilution",ATCC25922,,IC50,224 µg/mL
CC(C)Oc1c(NC(=O)c2ccc(NC(=O)[C@H](CC(N)=O)NC(=O)c3ccc(-c4nn[nH]c4-c4ccc(C#N)cc4)cc3)cc2)ccc(C(=O)Nc2ccc(C(=O)O)cc2)c1O,microbial growth,DSM1116,,MIC,> 64 µg/mL
Clc1ccc(-n2cc(COc3cccc4cccnc34)nn2)cc1,"microbial growth, broth dilution",ATCC25922,,IC50,470 µg/mL
Cc1cc(N)c2ccccc2[n+]1CCCCCCCCCC[n+]1c(C)cc(N)c2ccccc21,"microbial growth, disc diffusion",,50 µg/disc,inhibition zone,0 mm
CC(C)Oc1c(NC(=O)c2ccc(NC(=O)[C@H](CC(N)=O)NC(=O)c3ccc(NC(=O)c4ccc(C#N)cc4)cc3)cc2)ccc(C(=O)NC2CCNCC2)c1O,microbial growth,DSM1116,,MIC,> 64 µg/mL
Cc1ccc(S(=O)(=O)Oc2cc(C(C)C)ccc2C)cc1,"microbial growth, broth dilution",ATCC25922,,IC50,317 µg/mL
COc1c(C)c(OS(=O)(=O)c2ccc3ccccc3c2)c(C)c(OS(=O)(=O)c2ccc3ccccc3c2)c1C(=O)/C=C/c1ccccc1,"microbial growth, well diffusion",ATCC25922,5 µg/mL,inhibition zone,12 mm
CC(C)Oc1c(NC(=O)c2ccc(NC(=O)[C@H](CC(N)=O)NC(=O)c3ccc(NC(=O)c4ccc(C#N)c(F)c4)cc3)cc2)ccc(C(=O)Nc2ccc(C(=O)O)cc2)c1O,microbial growth,DSM1116,,MIC,0.25 µg/mL
N=C(N)c1cccc(OCc2ccc(COc3cccc(C(=N)N)c3)cc2)c1,"microbial growth, broth dilution",ATCC25922,,MIC,200 µg/mL
CC1(C)SC2C(NC(=O)C(NC(=O)C3=C(O)C(Cc4ccccc4)NC3=O)c3ccccc3)C(=O)N2C1C(=O)O (stereo not drawn),"microbial growth, well diffusion",BW25113,200 µM,inhibition zone,12 mm
CC(C)Oc1c(NC(=O)c2ccc(NC(=O)[C@H](CC(N)=O)NC(=O)c3ccc(NC(=O)c4ccc(C(F)(F)F)cc4)cc3)cc2)ccc(C(=O)Nc2ccc(C(=O)O)cc2)c1O,microbial growth,DSM1116,,MIC,0.5 µg/mL
CC1(C)S[C@@H]2[C@H](NC(=O)[C@H](N)c3ccccc3)C(=O)N2[C@H]1C(=O)O,"microbial growth, well diffusion",BW25113,200 µM,inhibition zone,14 mm
N=C(N)c1ccc(OCCS(=O)(=O)CCOc2ccc(C(=N)N)cc2)cc1,"microbial growth, broth dilution",BW25113,,MIC,> 200 µg/mL
O=C(N/N=C/c1ccc([N+](=O)[O-])o1)c1ccc(O)cc1,microbial growth,ATCC25922,,MIC90,0.49 µg/mL
CCCc1ccsc1-c1ccc(O)c(O)c1,microbial growth,AS19,10 h,IC50,15.4 µM
N=C(N)c1ccc(OCc2ccc3ccc(COc4ccc(C(=N)N)cc4)cc3c2)cc1,microbial growth,BW25113,,MIC,≥ 200 µg/mL
COc1c(N2C[C@@H]3CCCN[C@@H]3C2)c(F)cc2c(=O)c(C(=O)O)cn(C3CC3)c12,microbial growth,ATCC25922,,MIC90,0.06 µg/mL
O=C(Cc1ccccc1)Sc1cccccc1=O,"microbial growth, broth dilution",ATCC35218,,MIC80,19.8 µM
Oc1ccc(-c2ccsc2)cc1O,microbial growth,AS19,10 h,IC50,29.9 µM
Fc1ccc(-n2cc(COc3cccc4cccnc34)nn2)cc1,"microbial growth, broth dilution",ATCC25922,,IC50,405 µg/mL
COc1c(C)c(OCc2ccccc2)c(C)c(O)c1C(=O)/C=C/c1ccccc1,"microbial killing, broth dilution",ATCC25922,,MBC,> 5000 µg/mL
O=C(Sc1cccccc1=O)c1cccc(C(F)(F)F)c1,"microbial growth, broth dilution",ATCC35218,,MIC80,19.8 µM
CCCCCCCCCC(=O)Oc1c(C)c(O)c(C(=O)/C=C/c2ccccc2)c(OC)c1C,"microbial killing, broth dilution",ATCC25922,,MBC,> 5000 µg/mL
N=C(N)c1ccc(OCCCCCCCCOc2ccc(C(=N)N)cc2)cc1,microbial growth,BW25113,,MIC,50 µg/mL
c1ccc2[nH]c(-c3ccncc3)nc2c1,"microbial growth, broth dilution",ATCC25922,,MIC,128 µg/mL
CC[C@H](C)[C@H](NC(=O)OCC1c2ccccc2-c2ccccc21)C(=O)Sc1cccccc1=O,"microbial growth, broth dilution",ATCC35218,,MIC80,> 100 µM
C=CCCCCCCCCCCCC(O)CC(O)CO (stereo not drawn),"microbial growth, broth dilution",ATCC35218,,IC50,> 200 µg/mL
CC1(C)S[C@@H]2[C@H](NC(=O)C(C(=O)O)c3ccccc3)C(=O)N2[C@H]1C(=O)O (stereo partly drawn),"microbial growth, well diffusion",BW25113,200 µM,inhibition zone,15 mm
Cc1ccc(C(C)C)cc1OCc1cn(-c2ccccc2)nn1,"microbial growth, broth dilution",ATCC25922,,IC50,249 µg/mL
O=[N+]([O-])c1ccc(-c2nc3ccccc3[nH]2)cc1,"microbial growth, broth dilution",ATCC25922,,MIC,128 µg/mL
COc1cc(C=Cc2cc(-c3ccc(N(C)C)cc3)nc(O)n2)ccc1O,"microbial growth, disc diffusion",ATCC25922,500 µg/mL,inhibition zone,11 mm
Clc1ccc(-c2nc3ccccc3[nH]2)cc1Cl,"microbial growth, broth dilution",ATCC25922,,MIC,32 µg/mL
COc1ccc(-n2cc(COC3=CC(=O)c4ccccc4C3=O)nn2)cc1,"microbial growth, broth dilution",ATCC25922,,IC50,314 µg/mL
COc1ccc(-c2nc3ccc(C)cc3[nH]2)cc1OC,"microbial growth, broth dilution",ATCC25922,,MIC,64 µg/mL
COc1c(C)c(OC(C)=O)c(C)c(OC(C)=O)c1C(=O)/C=C/c1ccccc1,"microbial killing, broth dilution",ATCC25922,,MBC,> 5000 µg/mL
c1ccc(-n2cc(COc3cccc4cccnc34)nn2)cc1,"microbial growth, broth dilution",ATCC25922,,IC50,408 µg/mL
N=C(N)c1ccccc1OCc1cccc(COc2ccccc2C(=N)N)c1,"microbial growth, broth dilution",BW25113,,MIC,> 200 µg/mL
COc1cc(C=CC(=O)CC(c2ccc([N+](=O)[O-])cc2)n2ccnc2)ccc1O (stereo not drawn),"microbial growth, disc diffusion",ATCC25922,500 µg/mL,inhibition zone,10.3 mm
Cc1ccc2nc(-c3ccc([N+](=O)[O-])cc3)[nH]c2c1,"microbial growth, broth dilution",ATCC25922,,MIC,64 µg/mL
O=C1C=C(OCc2cn(-c3ccccc3)nn2)C(=O)c2ccccc21,"microbial growth, broth dilution",ATCC25922,,IC50,99.5 µg/mL
COc1c(C)c(O)c(C)c(O)c1C(=O)/C=C/c1ccccc1,"microbial killing, broth dilution",ATCC25922,,MBC,> 5000 µg/mL
O=C(N[C@H](CO)[C@H](O)c1ccc([N+](=O)[O-])cc1)C(Cl)Cl,microbial growth,ATCC25922,,MIC90,0.98 µg/mL
N=C(N)c1ccccc1OCCCCCOc1ccccc1C(=N)N,microbial growth,BW25113,,MIC,> 200 µg/mL
Cc1ccc2nc(-c3ccc(F)cc3)[nH]c2c1,"microbial growth, broth dilution",ATCC25922,,MIC,64 µg/mL
COc1cc(C=Cc2cc(-c3ccccc3)nc(O)n2)ccc1O,"microbial growth, disc diffusion",ATCC25922,250 µg/mL,inhibition zone,6 mm
